Fewer inactive variants are shown than the library holds.
B1: tRNA (parent)
chain: GUUCCGUUGGCGUAAUGGUAACGCGUCUCCCUCCUAAGGAGAAGACUGCGGGUUCGAGUCCCGUACGGAACG

Variants of: B1
Experiment: yeast fitness relative to wild type (ratio to wild type); higher = fitter; tRNA-Arg(CCU), competitive growth, 37 C, YPD
Outline: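 Variants of the tRNA-Arg(CCU) gene were chemically synthesised with a 3% per-site mutation rate across 69 sites and placed at the native genomic locus in Saccharomyces cerevisiae. Six parallel replicates of the pooled strains were competed in YPD at 37°C for 24 hours, and gene amplicons from the start and end populations were read by 100-nucleotide paired-end sequencing. Darwinian fitness relative to wild type was derived from changes in genotype frequencies. Genotypes required ≥ 100 starting reads, and estimates < 0.5 were set to 0.5.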

Row | Variant | yeast fitness
1 | G10A A57U A65C A70G | ≤ 0.5
2 | G10A C30A C55A G58A | ≤ 0.5
3 | G10A C66G | 0.592
4 | G10A C66A | 0.545
5 | G10A C34U A43G | ≤ 0.5
6 | G10A A40C | 0.771
7 | G10A C49U | 0.697
8 | G10A C49G | 0.668
9 | G10A G39U A57C A70U | ≤ 0.5
10 | G10A A37U A65U | ≤ 0.5
11 | G10A G56A | 0.754
12 | G10A A45U G48A | ≤ 0.5
13 | G10A A15U A21C G25C | 0.533
14 | G10A G17A C66G | 0.623
15 | G10A C24G | 0.517
16 | G10A C24U | 0.977
17 | G10A A20U C30U G56A A65G C66A G68C | ≤ 0.5
18 | G10A G12A | 0.805
19 | G10A A45C C49U | 0.652
20 | G10A C11A A15C C24A | ≤ 0.5
21 | G10A C61U | 0.744
22 | G10A C61G | ≤ 0.5
23 | G10A C61A | ≤ 0.5
24 | G10A C33U U64A | 0.553

Row | Variant | yeast fitness
25 | G10A G51A C55G G67U G68C | ≤ 0.5
26 | G10A A57U U59A A65C | 0.561
27 | G10A A36C A45C A70U | ≤ 0.5
28 | G10A C22U G68A | ≤ 0.5
29 | G10A A20C C27G A40G A70C | ≤ 0.5
30 | G10A A15U A36U G63A | ≤ 0.5
31 | G10A G38C C46A C62G C66U | ≤ 0.5
32 | G10A C31U C34A A40G U59A | 0.596
33 | G10A G58A A69U | 0.54
34 | G10A U19A G44C U54G C55U | ≤ 0.5
35 | G10A C27A A37U G52A U54C G56C A57G | ≤ 0.5
36 | G10A G25A G41C A57G | ≤ 0.5
37 | G10A A42U U59A | ≤ 0.5
38 | G10A A42G A65G | ≤ 0.5
39 | G10A C22U U47C G68A | ≤ 0.5
40 | G10A A36U | 0.596
41 | G10A A15G C34G G68C | ≤ 0.5
42 | G10A A15G C34G G68A | ≤ 0.5
43 | G10A C11A A14G A15G G38A | ≤ 0.5
44 | G10A C24G G68A | 0.735
45 | G10A C29G A43U U53G | ≤ 0.5
46 | G10A A20G U26C A69C A70G | ≤ 0.5
47 | G10A C31G | 0.651
48 | G10A U19A A40C A42C | 0.541

Row | Variant | yeast fitness
49 | G10A A20C C27G A40G G56C | ≤ 0.5
50 | G10A A69C | 0.858
51 | G10A A69U | 0.732
52 | G10A A69G | 0.641
53 | G10A A57G | 0.852
54 | G10A A57U | 0.607
55 | G10A A15G A65U | 0.702
56 | G10A U16A G68A | 0.567
57 | G10A G51A | 0.691
58 | G10A C11U C24A C55G | 0.595
59 | G10A U16A C31A A42G A43G G68C | ≤ 0.5
60 | G10A A15C G25A C55G U59C C60U G67U | ≤ 0.5
61 | G10A A20G U26C G39A G50A | ≤ 0.5
62 | G10A U19A A42G A65C | ≤ 0.5
63 | G10A G18A C46A | 0.539
64 | G10A C11U C29A C34A G44A A69C | ≤ 0.5
65 | G10A G18A A36G U53A A70G | ≤ 0.5
66 | G10A G18A C27G A37G G38A C61U | ≤ 0.5
67 | G10A A15C G25A | 0.582
68 | G10A G52A A57G C66U | ≤ 0.5
69 | G10A C24A G56C | ≤ 0.5
70 | G10A C55A | 0.67
71 | G10A C30A G48A | 0.559
72 | G10A C22U G56C A70U | ≤ 0.5

Row | Variant | yeast fitness
73 | G10A A21C C24A A65C G68C | ≤ 0.5
74 | G10A G50A U59G C62A | ≤ 0.5
75 | G10A U16A C24A G39C A43U C60U | ≤ 0.5
76 | G10A A21C A57U | ≤ 0.5
77 | G10A G41C C61G | ≤ 0.5
78 | G10A G18A A69C | ≤ 0.5
79 | G10A U16A A57U | 0.558
80 | G10A C29G U53A G56C C62G | ≤ 0.5
81 | G10A C62U A70U | 0.531
82 | G10A G67A | 0.75
83 | G10A G67C | 0.819
84 | G10A A21G A65C | 0.545
85 | G10A A20G C46U G50U C55U | ≤ 0.5
86 | G10A C29A C66U G67U G68A | 0.56
87 | G10A C30A C31G A69G | ≤ 0.5
88 | G10A G17A A37U | ≤ 0.5
89 | G10A C30U C60G C66U | ≤ 0.5
90 | G10A A14U C66U | ≤ 0.5
91 | G10A C29U G44C | ≤ 0.5
92 | G10A A57C C66G | ≤ 0.5
93 | G10A C11A A20U C66G | ≤ 0.5
94 | G10A C11G C31U A37C | ≤ 0.5
95 | G10A G44C G63C | ≤ 0.5
96 | G10A C55G G58A | ≤ 0.5

Row | Variant | yeast fitness
97 | G10A A20C G38A G41A C49U A65U | ≤ 0.5
98 | G10A U16G | 0.611
99 | G10A A65U | 0.788
100 | G10A A65C | 0.786
101 | G10A C30U G41A A69C | 0.548
102 | G10A U13G C27U C46G | ≤ 0.5
103 | G10A G25A A40C C55G C61A | ≤ 0.5
104 | G10A U13A C24A U54A | ≤ 0.5
105 | G10A C29U C30G C34A | ≤ 0.5
106 | G10A G17A U59G C62U | ≤ 0.5
107 | G10A G44C | 0.79
108 | G10A G44A | 0.786
109 | G10A A21G A40U | 0.558
110 | G10A C24A C62U | ≤ 0.5
111 | G10A C24U C60U | ≤ 0.5
112 | G10A A21C C66U | 0.531
113 | G10A G68U | 0.75
114 | G10A G68A | 0.753
115 | G10A C11U U35A C61U | ≤ 0.5
116 | G10A C11U A36G G67C | 0.572
117 | G10A A20G G41A C49U U53A C66G | ≤ 0.5
118 | G10A A45U U53G A65C | ≤ 0.5
119 | G10A G17A C31G | ≤ 0.5
120 | G10A U16A G17A U32A A42U G48C | ≤ 0.5

Row | Variant | yeast fitness
121 | G10A C29G G39C | ≤ 0.5
122 | G10A U13A A14C A43U C60G | ≤ 0.5
123 | G10A U16A A65C | ≤ 0.5
124 | G10A A36C A42U | 0.557
125 | G10A U13G A43U U53C | ≤ 0.5
126 | G10A A36G A65U | ≤ 0.5
127 | G10A A65G A70C | 0.65
128 | G10A C30G G68A | ≤ 0.5
129 | G10A G12C A21U A42U | ≤ 0.5
130 | G10A C22G G58C | ≤ 0.5
131 | G10A U13C G18C A20U C30A | ≤ 0.5
132 | G10A U16A C31A G51A A70U | ≤ 0.5
133 | G10A A15C A45C C49G G67U A69C | ≤ 0.5
134 | G10A C22U A70U | ≤ 0.5
135 | G10A G18A C62U | ≤ 0.5
136 | G10A A40U G52C | ≤ 0.5
137 | G10A A70U | 0.894
138 | G10A A70C | 0.856
139 | G10A G38C | 0.549
140 | G10A A36C A37G C49A | ≤ 0.5
141 | G10A G17A U28C C30G A45C C49U | ≤ 0.5
142 | G10A C30A A42G A43U | ≤ 0.5
143 | G10A A15U G17C A45U C49G A70U | ≤ 0.5
144 | G10A A21G C29A U53C C61G G67A A69C | ≤ 0.5

Row | Variant | yeast fitness
145 | G10A U19A A40C | ≤ 0.5
146 | G10A C30U | 0.748
147 | G10A C30A | 0.64
148 | G10A C30G | 0.511
149 | G10A G12A C29G A65U | ≤ 0.5
150 | G10A A20G C29U C49U G56A G63A | ≤ 0.5
151 | G10A C33U A45U G48C U64A A70U | ≤ 0.5
152 | G10A U16A G63A | ≤ 0.5
153 | G10A G23A A45G | ≤ 0.5
154 | G10A C24U C55U C66U | 0.52
155 | G10A U13A C24U A65C | ≤ 0.5
156 | G10A A20C G38A G41A C49U A57U | ≤ 0.5
157 | G10A C34A U35A U54C | 0.522
158 | G10A G23C C29U A36C C49G A70U | 0.542
159 | G10A G25A U47C | ≤ 0.5
160 | G10A U19A G44C C49U G67C | ≤ 0.5
161 | G10A A15G C49G G68U | ≤ 0.5
162 | G10A A21C C61G U64C | ≤ 0.5
163 | G10A A21U C27U C49A U64C | ≤ 0.5
164 | G10A C24A C30A C31G A43U U54G C62G | 0.544
165 | G10A A42U | 0.805
166 | G10A A15U A21C G25C G56A | ≤ 0.5
167 | G10A A20C A57C | ≤ 0.5
